Measurements as given in ChEMBL document CHEMBL1629423, “Second generation analogs of rigid 6,7-spiro scaffolds targeting the bacterial ribosome” (Bioorg Med Chem Lett, 2010).

What was measured:
Nucleic Acid = assay: Binding affinity to RNA by RNA fluorescence assay; format: nucleic-acid assay
Procedure, shortened: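 Decoding-site model RNA oligonucleotide carrying 2-aminopurine at the flexible adenine A1492. Binding is read as the rise in 2AP fluorescence emission. EC50 is the mean of three replicate experiments per compound (±10%), in μM.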

Bacterial 70S ribosome = assay: Binding affinity to Escherichia coli ribosome assessed as inhibition of transcription-translational activity by luciferase assay; format: subcellular
Procedure, shortened: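 Coupled in vitro transcription–translation run in E. coli extract. IC50 values are given in μM and averaged over three replicate experiments per compound (±15%).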

Ribosome = assay: Binding affinity to ribosome in reticulocyte lysate assessed as inhibition of transcription-translational activity by luciferase assay; format: subcellular
Procedure, shortened: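 Eukaryotic counter-screen by coupled transcription/translation (TNT quick) in reticulocyte lysate. IC50 is the mean of three replicate experiments per compound (±15%), in μM.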

SMILES	EC50 (Nucleic Acid) [µM]	IC50 (Bacterial 70S ribosome) [µM]	IC50 (Ribosome) [µM]
N[C@@H]1C[C@H](N)[C@@]2(C[C@H](O)[C@H](O)CO2)[C@H](O)[C@H]1O	6.5	11.3	> 1000
N[C@@H]1C[C@H](N)[C@@]2(CC[C@@H](O)[C@@H](O)CO2)[C@H](O)[C@H]1O	141	168	160
N[C@@H]1C[C@H](N)[C@@]2(CC[C@H](O)[C@H](O)CO2)[C@H](O)[C@H]1O	74	118	130
N[C@@H]1C[C@H](N)[C@@]2(CCC=CCO2)[C@H](O)[C@H]1O	8.4	> 1000	> 1000
C=CCC(C)(C)CN[C@@H]1C[C@H](N)[C@@]2(CCC=CCO2)[C@H](O)[C@H]1O	63	429	> 1000
NCC[C@H](O)C(=O)N[C@@H]1C[C@H](N)[C@@]2(CC[C@H](O)[C@H](O)CO2)[C@H](O)[C@H]1O	6.9	186	> 1000
NCCCC[C@H](N)C(=O)N[C@@H]1C[C@H](N)[C@@]2(CC[C@H](O)[C@H](O)CO2)[C@H](O)[C@H]1O	12	98	> 1000
NC[C@@H]1O[C@H](O[C@H]2[C@@H](O)[C@H](O[C@@H]3[C@@H](O)[C@H](N)C[C@H](N)[C@H]3O[C@H]3O[C@H](CN)[C@@H](O)[C@H](O)[C@H]3N)O[C@@H]2CO)[C@H](N)[C@@H](O)[C@@H]1O [FRAMYCETIN]	0.007	0.032	252
NC[C@H]1O[C@H](O[C@H]2[C@H](O)[C@@H](O)[C@H](N)C[C@@H]2N)[C@H](N)[C@@H](O)[C@@H]1O [NEAMINE]	9.5	5	120
